Source: ChEMBL document CHEMBL3045217, “Factors affecting the synergy of thiabendazole, sodium bicarbonate, and heat to control postharvest green mold of citrus fruit” (J Agric Food Chem, 2008)

Legend:
[1] = system: Penicillium digitatum; experiment: (§1) Fungicidal activity against TBZ-sensitive Penicillium digitatum infected Valencia oranges assessed as postharvest green mold incidence at 400 mg/L treated for 1 min at 40 degC at 20 hr after fungal conidial inoculation measured after 7 days of storage at 20 degC in presence of 2% SBC (water Rvb = 14.2%); format: functional
Method in brief: (§2)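 Fruit were surface-disinfected in 1 g/L hypochlorite for 30 s, rinsed, dried, then wounded twice equatorially (2 mm × 2 mm rod). Inoculation was a 1 min dip in P. digitatum conidia, 1 × 10^5 conidia/mL final. Fruit were held 20 h at 20 °C and 90% RH, dipped 1 min (SBC wt/vol), and air-dried. Storage was 20 °C, 90% RH. Decay incidence (% fruit with lesions) was scored at 5 d for mandarins and 7 d for oranges. Three replicates of 40 fruit were used; arcsin-transformed data were compared by LSD, p ≤ 0.05.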

[2] = system: Inner fruit; experiment: Drug residues in Citrus sinensis cvs. Salustiana (Salustiana oranges) inner fruit at 600 mg/L treated for 1 min at 50 degC postharvest measured after overnight incubation at 17 degC by GC analysis; format: ADME
Method in brief: (§3)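 'Salustiana' oranges were washed with water and air-dried. They were dipped 1 or 3 min in TBZ 600 mg/L at 20 or 50 °C, or 1 min in TBZ 600 mg/L plus 2% SBC at 20 °C, then dried overnight at 17 °C in the dark. Surface residue was taken by water extraction and wax residue by chloroform extraction. Inner residue was measured in fruit after both extractions. Extracts were dried under N2, taken up in acetone and analysed by GC. Values are mg/kg on a whole-fruit basis.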

[3] = system: Fruit; experiment: Drug residues in Citrus sinensis cvs. Valencia late (Valencia oranges) at 600 mg/L treated for 1 min at 20 degC postharvest measured after 10 days of storage at 17 degC in presence of 0.5% SBC by GC analysis; format: ADME
Method in brief: (§4)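 'Valencia' oranges were dipped 1 min in TBZ at 600 mg/L (20 °C, ±0.5, 1 or 2% wt/vol SBC), 400 mg/L (40 °C, ±SBC) or 200 mg/L (50 °C, alone), then air-dried. They were sampled at 0, 10 and 20 days at 17 °C. Peel of five fruit was frozen, and 5 g of homogenate was extracted with ethyl acetate/hexane (1/1) plus NaCl. The extract was dried under N2, taken up in acetone and analysed by GC. Results are mg/kg on a whole-fruit basis.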

[4] = system: Penicillium digitatum; experiment: Fungicidal activity against Penicillium digitatum infected Valenica oranges assessed as fruit weight loss at 600 mg/L treated for 1 min at 20 degC postharvest at 20 hr after fungal conidial inoculation measured after 14 days of storage at 17 degC in presence of 1% SBC (water Rvb = 7.65%); format: functional
[5] = system: Inner fruit; experiment: Drug residues in Citrus sinensis cvs. Salustiana (Salustiana oranges) inner fruit at 600 mg/L treated for 3 min at 20 degC postharvest measured after overnight incubation at 17 degC by GC analysis; format: ADME; conditions: 0.05 h; method in brief: as §3
[6] = system: Fruit; experiment: Drug residues in Citrus sinensis cvs. Valencia late (Valencia oranges) at 600 mg/L treated for 1 min at 20 degC postharvest measured immediately post-drug treatment by GC analysis; format: ADME; method in brief: as §4
[7] = system: Fruit; experiment: Total drug residues in Citrus sinensis cvs. Salustiana (Salustiana oranges) fruit at 600 mg/L treated for 1 min at 20 degC postharvest measured after overnight incubation at 17 degC in presence of 2% SBC by GC analysis; format: ADME
Method in brief: (§5)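 'Salustiana' oranges were water-washed, dried, dipped, then dried overnight at 17 °C in the dark. Unextracted fruit were used for total residues. Peel from five oranges was frozen at -18 °C. 5 g homogenized peel was extracted with 10 mL ethyl acetate/hexane (1/1) plus 2 g NaCl, shaken 30 min, then 1 mL of organic layer was dried under N2, redissolved in acetone, and run by GC without cleanup. Results are on a whole-fruit basis.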

[8] = system: Penicillium digitatum; experiment: as §1, with “TBZ-resistant” for “TBZ-sensitive”, “Nova mandarins” for “Valencia oranges”, “5” for “7”, “61.7%)” for “14.2%)”; format: functional
[9] = system: Fruit; experiment: Drug residues in Citrus sinensis cvs. Valencia late (Valencia oranges) at 400 mg/L treated for 1 min at 40 degC postharvest measured immediately post-drug treatment in presence of 1% SBC by GC analysis; format: ADME; method in brief: as §4
[10] = system: Penicillium digitatum; experiment: Fungicidal activity against Penicillium digitatum infected Valenica oranges assessed as fruit weight loss at 600 mg/L treated for 1 min at 20 degC postharvest at 20 hr after fungal conidial inoculation measured after 7 days of storage at 17 degC in presence of 2% SBC (water Rvb = 3.94%); format: functional
[11] = system: Penicillium digitatum; experiment: as §1, with “600” for “400”, “20” for “40”, “0.5%” for “2%”, “64.2%)” for “14.2%)”; format: functional; method in brief: as §2
[12] = system: Fruit surface; experiment: Drug residues on Citrus sinensis cvs. Salustiana (Salustiana oranges) fruit surface at 600 mg/L treated for 1 min at 20 degC postharvest measured after overnight incubation at 17 degC in presence of 2% SBC by GC analysis; format: ADME; method in brief: as §3
[13] = system: Fruit; experiment: Drug residues in Citrus sinensis cvs. Valencia late (Valencia oranges) at 600 mg/L treated for 1 min at 20 degC postharvest measured after 10 days of storage at 17 degC in presence of 2% SBC by GC analysis; format: ADME; method in brief: as §4
[14] = system: Penicillium digitatum; experiment: as §1, with “TBZ-resistant” for “TBZ-sensitive”, “Nova mandarins” for “Valencia oranges”, “600” for “400”, “20” for “40”, “5” for “7”, “61.7%)” for “14.2%)”; format: functional
[15] = system: Penicillium digitatum; experiment: Fungicidal activity against Penicillium digitatum infected Valenica oranges assessed as fruit weight loss at 400 mg/L treated for 1 min at 40 degC postharvest at 20 hr after fungal conidial inoculation measured after 21 days of storage at 17 degC in presence of 1% SBC (water Rvb = 12.71%); format: functional
[16] = system: Fruit; experiment: Total drug residues in Citrus sinensis cvs. Salustiana (Salustiana oranges) fruit at 600 mg/L treated for 3 min at 20 degC postharvest measured after overnight incubation at 17 degC by GC analysis; format: ADME; conditions: 0.05 h; method in brief: as §5
[17] = system: Penicillium digitatum; experiment: as §1, with “0.5%” for “2%”, “42.5%)” for “14.2%)”; format: functional; method in brief: as §2
[18] = system: Penicillium digitatum; experiment: as §1, with “TBZ-resistant” for “TBZ-sensitive”, “Nova mandarins” for “Valencia oranges”, “5” for “7”, “1%” for “2%”, “76.7%)” for “14.2%)”; format: functional
[19] = system: Penicillium digitatum; experiment: Fungicidal activity against Penicillium digitatum infected Valenica oranges assessed as fruit weight loss at 200 mg/L treated for 1 min at 50 degC postharvest at 20 hr after fungal conidial inoculation measured after 7 days of storage at 17 degC (water Rvb = 3.23%); format: functional
[20] = system: Penicillium digitatum; experiment: as §1, with “600” for “400”, “20” for “40”, “20.8%)” for “14.2%)”; format: functional; method in brief: as §2
[21] = system: Penicillium digitatum; experiment: Fungicidal activity against Penicillium digitatum infected Valenica oranges assessed as fruit weight loss at 200 mg/L treated for 1 min at 50 degC postharvest at 20 hr after fungal conidial inoculation measured after 14 days of storage at 17 degC (water Rvb = 6.18%); format: functional

## c1ccc2[nH]c(-c3cscn3)nc2c1 [THIABENDAZOLE]
[1]
  Activity: 12.5%
[2]
  Drug uptake: 0.17 mg/kg
[3]
  Drug uptake: 1.4 mg/kg
[4]
  Activity: 8.47%
[5]
  Drug uptake: 0.13 mg/kg
[6]
  Drug uptake: 1.59 mg/kg
[7]
  Drug uptake: 0.91 mg/kg
[8]
  Activity: 23.3%
[9]
  Drug uptake: 0.75 mg/kg
[10]
  Activity: 4.81%
[11]
  Activity: 18.3%
[12]
  Drug uptake: 0.53 mg/kg
[13]
  Drug uptake: 1.23 mg/kg
[14]
  Activity: 40%
[15]
  Activity: 12.11%
[16]
  Drug uptake: 1.1 mg/kg
[17]
  Activity: 16.7%
[18]
  Activity: 40%
[19]
  Activity: 2.98%
[20]
  Activity: 2.5%
[21]
  Activity: 5.8%
